Reference: ChEMBL document CHEMBL1131238, “Investigation of the N-substituent conformation governing potency and mu receptor subtype-selectivity in (+)-(3R, 4R)-dimethyl-4-(3-hydroxyphenyl)piperidine opioid antagonists” (J Med Chem, 1998)

Assays:
[1] = molecular target: T1, Kappa-type opioid receptor (Cavia porcellus, UniProt P41144); test: Inhibition of [3H]U-69593 binding to Opioid receptor kappa 1 of guinea pig membranes
[2] = molecular target: Delta-type opioid receptor (Rattus norvegicus, UniProt P33533); test: Inhibition of [3H]-DADLE binding to Opioid receptor delta 1 of rat brain membranes; format: cell membranes, Membrane
Delta-type opioid receptor, sequence (P33533 whole entry): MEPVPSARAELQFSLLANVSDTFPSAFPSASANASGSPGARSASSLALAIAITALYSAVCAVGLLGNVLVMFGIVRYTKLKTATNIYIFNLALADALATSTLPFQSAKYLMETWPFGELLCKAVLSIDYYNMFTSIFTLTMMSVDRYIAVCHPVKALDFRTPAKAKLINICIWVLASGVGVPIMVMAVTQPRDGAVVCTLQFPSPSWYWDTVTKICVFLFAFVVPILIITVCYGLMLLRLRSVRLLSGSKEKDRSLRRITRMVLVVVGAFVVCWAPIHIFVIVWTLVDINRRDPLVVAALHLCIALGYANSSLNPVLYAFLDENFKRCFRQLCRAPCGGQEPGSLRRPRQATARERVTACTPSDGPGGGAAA

Mu-type opioid receptor [3] = molecular target: Mu-type opioid receptor (Rattus norvegicus, UniProt P33535); test: Inhibition of [3H]DAMGO binding to Opioid receptor mu 1 of rat brain membranes; format: cell membranes, Membrane
Mu-type opioid receptor (Rattus norvegicus, UniProt P33535), sequence (P33535 whole entry): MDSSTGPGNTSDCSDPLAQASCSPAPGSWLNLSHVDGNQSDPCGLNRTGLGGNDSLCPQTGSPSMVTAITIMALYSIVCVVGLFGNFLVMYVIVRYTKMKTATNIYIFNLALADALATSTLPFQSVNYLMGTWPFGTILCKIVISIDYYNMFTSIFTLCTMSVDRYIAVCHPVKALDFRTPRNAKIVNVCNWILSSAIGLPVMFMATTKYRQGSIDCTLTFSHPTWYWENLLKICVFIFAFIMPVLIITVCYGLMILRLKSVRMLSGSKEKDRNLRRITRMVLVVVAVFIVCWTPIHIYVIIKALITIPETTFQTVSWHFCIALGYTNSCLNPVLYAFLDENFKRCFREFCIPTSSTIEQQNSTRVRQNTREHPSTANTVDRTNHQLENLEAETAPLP

Mu-type opioid receptor [4] = molecular target: Mu-type opioid receptor (Cavia porcellus, UniProt P97266); test: The compound was tested for antagonist activity by selective inhibition of [35S]GTP-gamma-S, binding to Opioid receptor mu 1 in Guinea pig caudate stimulated by DAMGO[mu]; format: functional
Mu-type opioid receptor (Cavia porcellus, UniProt P97266), sequence (P97266 whole entry): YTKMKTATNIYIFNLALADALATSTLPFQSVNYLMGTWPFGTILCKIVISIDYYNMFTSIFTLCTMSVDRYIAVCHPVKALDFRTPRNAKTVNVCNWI
Summary of the method: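 Guinea pig caudate putamen membranes (10 μg/tube) in 50 mM Tris-HCl pH 7.7, 0.1% BSA. Final: 100 mM NaCl, 5 mM MgCl2, 1 mM EDTA, 1 mM DTT, 100 μM GDP, 0.05–0.1 nM [35S]GTP-γ-S, agonist 500 nM or 10 μM, ≥10 antagonist concentrations; 4 h, filtration.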

[5] = molecular target: T1, Kappa-type opioid receptor; test: The compound was tested for antagonist activity by selective inhibition of [35S]GTP-gamma-S, binding in Guinea pig caudate stimulated by U69,593 to Opioid receptor kappa 1; format: functional

T1 sequence (P41144 whole entry): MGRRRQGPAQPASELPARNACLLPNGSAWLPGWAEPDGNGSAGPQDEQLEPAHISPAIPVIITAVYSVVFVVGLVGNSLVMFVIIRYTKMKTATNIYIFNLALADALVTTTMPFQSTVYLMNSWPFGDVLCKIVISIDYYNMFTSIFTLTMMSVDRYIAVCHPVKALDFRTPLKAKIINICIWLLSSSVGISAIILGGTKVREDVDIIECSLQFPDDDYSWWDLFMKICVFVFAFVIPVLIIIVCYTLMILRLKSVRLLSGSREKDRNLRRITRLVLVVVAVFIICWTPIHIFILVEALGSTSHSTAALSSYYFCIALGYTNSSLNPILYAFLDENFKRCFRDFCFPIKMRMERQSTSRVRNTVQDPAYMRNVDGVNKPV

SMILES	Ki [1]	Ki [2]	Ki (Mu-type opioid receptor [3])	Ki (Mu-type opioid receptor [4])	Ki [5]
C[C@H]1CN(C[C@@H]2C[C@H]2c2ccccc2)CC[C@@]1(C)c1cccc(O)c1	81.8 nM	709 nM	1.75 nM	–	–
C[C@H]1CN(C2CCCC2)CC[C@@]1(C)c1cccc(O)c1	199 nM	> 7300 nM	444 nM	–	–
C[C@H]1CN(CC[C@H](O)C2CCCCC2)CC[C@@]1(C)c1cccc(O)c1	28 nM	198 nM	0.32 nM	0.021 nM	0.33 nM
C[C@H]1CN(Cc2cc3ccccc3s2)CC[C@@]1(C)c1cccc(O)c1	> 690 nM	1580 nM	21.2 nM	–	–
C[C@H]1CN(C2CCCC(O)(c3ccccc3)C2)CC[C@@]1(C)c1cccc(O)c1 (stereo partly drawn)	674 nM	> 7300 nM	203 nM	–	–
C[C@H]1CN(C/C=C/c2ccccc2Cl)CC[C@@]1(C)c1cccc(O)c1	35.8 nM	168 nM	1.12 nM	0.026 nM	0.567 nM
C[C@H]1CN(C/C=C/c2ccccc2)CC[C@@]1(C)c1cccc(O)c1	122 nM	322 nM	0.74 nM	0.039 nM	1.04 nM
Cc1ccccc1/C=C/CN1CC[C@@](C)(c2cccc(O)c2)[C@@H](C)C1	38.9 nM	142 nM	0.86 nM	0.013 nM	0.17 nM
C[C@H]1CN(C2CCCC(O)C2)CC[C@@]1(C)c1cccc(O)c1 (stereo partly drawn)	1150 nM	> 7300 nM	–	–	–
C[C@H]1CN(Cc2cc3ccccc3o2)CC[C@@]1(C)c1cccc(O)c1	> 690 nM	1450 nM	22.2 nM	–	–
C[C@H]1CN(C2CCCCC2)CC[C@@]1(C)c1cccc(O)c1	315 nM	> 7300 nM	1280 nM	–	–
C[C@H]1CN(C/C=C\c2ccccc2)CC[C@@]1(C)c1cccc(O)c1	298 nM	931 nM	11.4 nM	–	–
